Reference: ChEMBL document CHEMBL1128220, “Syntheses and antimalarial activities of N-substituted 11-azaartemisinins” (J Med Chem, 1995)

Columns and labels:
Mus musculus [1] = assay: In vivo study of compound in mice was determined by no. of dead mice after 26 days post infection at the dose of 8 mg/kg/day; assay type: ADME, organism-based; conditions: 624 h
Outline: (§1)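 Mice infected with Plasmodium berghei were dosed in mg/kg/day, from 0 for untreated controls up to 256. Deaths were logged by the day postinfection on which they occurred. Surviving mice were counted 60 days after infection. Treated groups held 5 or 7 mice.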

Mus musculus [2] = assay: Number of mice alive 60 days after infection at the dose of 32 mg/kg/day among the 5 mice tested; assay type: functional; outline: as §1
Mus musculus [3] = assay: In vivo study of compound in mice was determined by no. of dead mice after 19 days post infection at the dose of 8 mg/kg/day; assay type: ADME, organism-based; conditions: 456 h; outline: as §1
Mus musculus [4] = assay: In vivo study of compound in mice was determined by no. of dead mice after 16 days post infection at the dose of 8 mg/kg/day; assay type: ADME, organism-based; conditions: 384 h; outline: as §1
Mus musculus [5] = assay: Number of mice alive 60 days after infection at the dose of 8 mg/kg/day among the 5 mice tested; assay type: functional; outline: as §1
Mus musculus [6] = assay: Number of mice alive 60 days after infection at the dose of 128 mg/kg/day among the 5 mice tested; assay type: functional; outline: as §1
Mus musculus [7] = assay: In vivo study of compound in mice was determined by no. of dead mice after 15 days post infection at the dose of 8 mg/kg/day; assay type: ADME, organism-based; conditions: 360 h; outline: as §1
Plasmodium falciparum = assay: In vitro antimalarial activity for chloroquine-resistant Plasmodium falciparum FCR3 relative to artemisinin; assay type: functional
Mus musculus [8] = assay: In vivo study of Plasmodium berghei in mice (Mus musculus) was determined by number of dead mice (Mus musculus) after 20 days post infection at the dose of 8 mg/kg/day; assay type: ADME, organism-based; conditions: 480 h; outline: as §1
Mus musculus [9] = assay: Number of mice alive 60 days after infection at the dose of 16 mg/kg/day among the 7 mice tested; assay type: functional; outline: as §1
Mus musculus [10] = assay: In vivo study of compound in mice was determined by no. of dead mice after 18 days post infection at the dose of 16 mg/kg/day; assay type: ADME, organism-based; conditions: 432 h; outline: as §1
Mus musculus [11] = assay: In vivo study of compound in mice was determined by no. of dead mice after 12 days post infection at the dose of 4 mg/kg/day; assay type: ADME, organism-based; conditions: 288 h; outline: as §1
Mus musculus [12] = assay: Number of mice alive 60 days after infection at the dose of 4 mg/kg/day among the 7 mice tested; assay type: functional; outline: as §1
Mus musculus [13] = assay: In vivo study of compound in mice was determined by no. of dead mice after 18 days post infection at the dose of 4 mg/kg/day; assay type: ADME, organism-based; conditions: 432 h; outline: as §1
Mus musculus [14] = assay: In vivo study of compound in mice was determined by no. of dead mice after 9 days post infection at the dose of 4 mg/kg/day; assay type: ADME, organism-based; conditions: 216 h; outline: as §1
Mus musculus [15] = assay: In vivo study of compound in mice was determined by no. of dead mice after 8 days post infection at the dose of 4 mg/kg/day; assay type: ADME, organism-based; conditions: 192 h; outline: as §1
Mus musculus [16] = assay: Number of mice alive 60 days after infection at the dose of 256 mg/kg/day among the 7 mice tested; assay type: functional; outline: as §1
Mus musculus [17] = assay: In vivo study of compound in mice was determined by no. of dead mice after 16 days post infection at the dose of 4 mg/kg/day; assay type: ADME, organism-based; conditions: 384 h; outline: as §1
Mus musculus [18] = assay: In vivo study of compound in mice was determined by no. of dead mice after 11 days post infection at the dose of 4 mg/kg/day; assay type: ADME, organism-based; conditions: 264 h; outline: as §1
Mus musculus [19] = assay: Number of mice alive 60 days after infection at the dose of 64 mg/kg/day among the 7 mice tested; assay type: functional; outline: as §1
Mus musculus [20] = assay: In vivo study of Plasmodium berghei in mice (Mus musculus) was determined by number of dead mice (Mus musculus) after 16 days post infection at the dose of 8 mg/kg/day; assay type: ADME, organism-based; conditions: 384 h; outline: as §1
Mus musculus [21] = assay: In vivo study of Plasmodium berghei in mice (Mus musculus) was determined by number of dead mice (Mus musculus) after 27 days post infection at the dose of 32 mg/kg/day; assay type: ADME, organism-based; conditions: 648 h; outline: as §1
Mus musculus [22] = assay: In vivo study of control in mice was determined by no. of dead mice after 9 days post infection at the dose of 0 mg/kg/day; assay type: ADME, organism-based; conditions: 216 h; outline: as §1
Mus musculus [23] = assay: Number of mice alive 60 days after infection at the dose of 0 mg/kg/day among the 7 mice tested; assay type: functional; outline: as §1
Mus musculus [24] = assay: In vivo study of Plasmodium berghei in mice (Mus musculus) was determined by number of dead mice (Mus musculus) after 20 days post infection at the dose of 32 mg/kg/day; assay type: ADME, organism-based; conditions: 480 h; outline: as §1
Mus musculus [25] = assay: In vivo study of control in mice was determined by no. of dead mice after 8 days post infection at the dose of 0 mg/kg/day; assay type: ADME, organism-based; conditions: 192 h; outline: as §1
Mus musculus [26] = assay: In vivo study of Plasmodium berghei in mice (Mus musculus) was determined by number of dead mice (Mus musculus) after 17 days post infection at the dose of 128 mg/kg/day; assay type: ADME, organism-based; conditions: 408 h; outline: as §1
Mus musculus [27] = assay: In vivo study of control in mice was determined by no. of dead mice after 7 days post infection at the dose of 0 mg/kg/day; assay type: ADME, organism-based; conditions: 168 h; outline: as §1
Mus musculus [28] = assay: In vivo study of Plasmodium berghei in mice (Mus musculus) was determined by number of dead mice (Mus musculus) after 13 days post infection at the dose of 8 mg/kg/day; assay type: ADME, organism-based; conditions: 312 h; outline: as §1
Mus musculus [29] = assay: Number of mice alive 60 days after infection at the dose of 32 mg/kg/day among the 7 mice tested; assay type: functional; outline: as §1
Mus musculus [30] = assay: In vivo study of Plasmodium berghei in mice (Mus musculus) was determined by number of dead mice (Mus musculus) after 18 days post infection at the dose of 32 mg/kg/day; assay type: ADME, organism-based; conditions: 432 h; outline: as §1
Mus musculus [31] = assay: In vivo study of control in mice was determined by no. of dead mice after 10 days post infection at the dose of 0 mg/kg/day; assay type: ADME, organism-based; conditions: 240 h; outline: as §1
Mus musculus [32] = assay: In vivo study of Plasmodium berghei in mice (Mus musculus) was determined by number of dead mice (Mus musculus) after 12 days post infection at the dose of 32 mg/kg/day; assay type: ADME, organism-based; conditions: 288 h; outline: as §1
Mus musculus [33] = assay: In vivo study of Plasmodium berghei in mice (Mus musculus) was determined by number of dead mice (Mus musculus) after 14 days post infection at the dose of 8 mg/kg/day; assay type: ADME, organism-based; conditions: 336 h; outline: as §1
Mus musculus [34] = assay: In vivo study of Plasmodium berghei in mice (Mus musculus) was determined by number of dead mice (Mus musculus) after 19 days post infection at the dose of 32 mg/kg/day; assay type: ADME, organism-based; conditions: 456 h; outline: as §1
Mus musculus [35] = assay: Number of mice alive 60 days after infection at the dose of 128 mg/kg/day among the 7 mice tested; assay type: functional; outline: as §1
Mus musculus [36] = assay: Number of mice alive 60 days after infection at the dose of 8 mg/kg/day among the 7 mice tested; assay type: functional; outline: as §1

For `C[C@@H]1CCC2[C@@H](C)C(=O)N(CC=O)[C@@H]3O[C@@]4(C)CC[C@@H]1[C@@]23OO4` (some centres not stated), the “No. of dead mice” value (Mus musculus [1]) was 1, the “No. of mice alive” value (Mus musculus [2]) was 5 and the “No. of dead mice” value (Mus musculus [3]) was 1. The “No. of dead mice” value (Mus musculus [4]) was 1, the “No. of mice alive” value (Mus musculus [5]) was 0 and the “No. of mice alive” value (Mus musculus [6]) was 5. For the same compound, the “No. of dead mice” value (Mus musculus [7]) was 1, the Relative activity (Plasmodium falciparum) was 26 and the “No. of dead mice” value (Mus musculus [8]) was 1.

For `CCOC1O[C@@H]2O[C@@]3(C)CC[C@H]4[C@H](C)CCC([C@H]1C)[C@@]24OO3` (some centres not stated), the “No. of mice alive” value (Mus musculus [9]) was 6, the “No. of dead mice” value (Mus musculus [10]) was 1 and the “No. of dead mice” value (Mus musculus [11]) was 1. For the same compound, the “No. of mice alive” value (Mus musculus [12]) was 0, the “No. of dead mice” value (Mus musculus [13]) was 2 and the “No. of dead mice” value (Mus musculus [14]) was 1. For the same compound, the “No. of dead mice” value (Mus musculus [15]) was 1, the “No. of mice alive” value (Mus musculus [16]) was 7 and the “No. of dead mice” value (Mus musculus [17]) was 1. For the same compound, the “No. of dead mice” value (Mus musculus [18]) was 1 and the “No. of mice alive” value (Mus musculus [19]) was 7.

`C[C@@H]1CCC2[C@@H](C)C(=O)N(C)[C@@H]3O[C@@]4(C)CC[C@@H]1[C@@]23OO4` (some centres not stated) showed a Relative activity (Plasmodium falciparum) of 2.6.

With `C=CCN1C(=O)[C@H](C)C2CC[C@@H](C)[C@@H]3CC[C@@]4(C)OO[C@@]23[C@H]1O4` (some centres not stated) the Relative activity (Plasmodium falciparum) was 0.8.

`C[C@@H]1CCC2[C@@H](C)C(=O)N(Cc3ccco3)[C@@H]3O[C@@]4(C)CC[C@@H]1[C@@]23OO4` (some centres not stated) was tested, and the Relative activity (Plasmodium falciparum) was 1.

`C[C@@H]1CCC2[C@@H](C)C(=O)N[C@@H]3O[C@@]4(C)CC[C@@H]1[C@@]23OO4` (some centres not stated) gave a Relative activity (Plasmodium falciparum) of 1.

With `C[C@@H]1CCC2[C@@H](C)C(=O)N(Cc3ccccn3)[C@@H]3O[C@@]4(C)CC[C@@H]1[C@@]23OO4` (some centres not stated) the Relative activity (Plasmodium falciparum) was 22.

`CO[C@@]1(C)CC[C@@H]2C3C(CC[C@H]2C)[C@@H](C)C(=O)N(CC(C)(C)C)[C@@H]3O1` (some centres not stated) gave a Relative activity (Plasmodium falciparum) of 0.001.

With `C[C@@H]1CCC2[C@@H](C)C(=O)N(CC(C)(C)C)[C@@H]3O[C@@]4(C)CC[C@@H]1[C@@]23OO4` (some centres not stated) the Relative activity (Plasmodium falciparum) was 9.

Compound `CO[C@@]1(C)CC[C@@H]2C3C(CC[C@H]2C)[C@@H](C)C(=O)N[C@@H]3O1` (some centres not stated) has a Relative activity (Plasmodium falciparum) of 0.01.

In the case of `C[C@@H]1CCC2[C@@H](C)C(=O)N(Cc3cccs3)[C@@H]3O[C@@]4(C)CC[C@@H]1[C@@]23OO4` (some centres not stated), the Relative activity (Plasmodium falciparum) is reported as 1.1.

`CO[C@@]1(C)CC[C@@H]2C3C(CC[C@H]2C)[C@@H](C)C(=O)N(Cc2ccccn2)[C@@H]3O1` (some centres not stated) showed a Relative activity (Plasmodium falciparum) of 0.008.

In the case of `C[C@@H]1CC[C@H]2[C@@H](C)C(=O)O[C@@H]3O[C@@]4(C)CC[C@@H]1[C@]32OO4` [ARTEMISININ], the “No. of dead mice” value (Mus musculus [20]) is reported as 2, the “No. of dead mice” value (Mus musculus [21]) is reported as 1 and the “No. of dead mice” value (Mus musculus [22]) is reported as 1. For the same compound, the “No. of mice alive” value (Mus musculus [23]) was 0, the “No. of dead mice” value (Mus musculus [24]) was 1 and the “No. of dead mice” value (Mus musculus [25]) was 2. For the same compound, the “No. of dead mice” value (Mus musculus [26]) was 1, the “No. of dead mice” value (Mus musculus [27]) was 3 and the “No. of dead mice” value (Mus musculus [28]) was 1. For the same compound, the “No. of mice alive” value (Mus musculus [29]) was 2, the “No. of dead mice” value (Mus musculus [30]) was 1 and the “No. of dead mice” value (Mus musculus [31]) was 1. The “No. of dead mice” value (Mus musculus [32]) was 1, the “No. of dead mice” value (Mus musculus [33]) was 2 and the “No. of dead mice” value (Mus musculus [34]) was 1. The “No. of mice alive” value (Mus musculus [35]) was 6 and the “No. of mice alive” value (Mus musculus [36]) was 0.
